# Test results from ChEMBL document CHEMBL4145471, “New 1,5 and 2,5-disubstituted tetrazoles-dependent activity towards surface barrier of Candida albicans” (Eur J Med Chem, 2018).
# Key:
# [1] = test system: Candida albicans; test: Antifungal activity against Candida albicans ATCC 90028 at 4 ug/ml after 18 hrs relative to control; format: functional
# Outline: (§1)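 Planktonic broth microdilution per M27-A3 in MOPS-buffered RPMI 1640 (pH 7.0), final inoculum 1.8×10^3 cells/mL, compounds 0.0313–16 µg/mL from 1600 µg/mL stocks in ethanol or DMSO. Incubated at 35°C without agitation; OD405 read at 18 and 48 h. % inhibition was derived from test, sterility (no inoculum) and solvent growth-control wells. Amphotericin B at 0.5 µg/mL served as the 100% control.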
# [2] = test system: Candida albicans; test: Antifungal activity against Candida albicans ATCC 90028 at 2 ug/ml after 18 hrs relative to control; format: functional; outline: as §1
# [3] = test system: Candida albicans; test: Antifungal activity against Candida albicans ATCC 90028 at 0.25 ug/ml after 18 hrs relative to control; format: functional
# Outline: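 Fluconazole (water stock, diluted in RPMI 1640) tested by CLSI M27-A3 broth microdilution against C. albicans ATCC 90028. Inoculum 1.8×10^3 cells/mL in RPMI 1640 buffered with MOPS, pH 7.0. Incubation at 35°C without agitation, read at 18 and 48 h. Growth by OD405 and visually; inhibition % calculated against solvent growth-control wells after subtracting sterility-control wells.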
# [4] = test system: Candida albicans; test: Antifungal activity against Candida albicans ATCC 90028 at 0.125 ug/ml after 48 hrs relative to control; format: functional; outline: as §1
# [5] = test system: Candida albicans; test: Antifungal activity against Candida albicans ATCC 90028 at 0.0313 ug/ml after 18 hrs relative to control; format: functional
# [6] = test system: Candida albicans; test: Antifungal activity against Candida albicans ATCC 90028 at 0.0313 ug/ml after 48 hrs relative to control; format: functional
# [7] = test system: Candida albicans; test: Synergistic antifungal activity against Candida albicans ATCC 90028 at 40 ug/ml after 48 hrs in presence of 40 ug/ml fluconazol by checkerboard assay relative to control; format: functional; conditions: ATCC 90028, 48 h, read-out: GI
# Outline: (§2)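 Checkerboard in C. albicans ATCC 90028, inoculum prepared per CLSI M27-A3 in RPMI. Fluconazole serially diluted 80-1.25 µg/mL across the plate against the partner compound at 80-1.25 µg/mL final. Incubated 48 h at 35°C. Metabolic activity read by XTT reduction at 475 nm (660 nm reference), given as % of the untreated growth control.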
# [8] = test system: Candida albicans; test: Synergistic antifungal activity against Candida albicans ATCC 90028 at 20 ug/ml after 48 hrs in presence of 40 ug/ml fluconazol by checkerboard assay relative to control; format: functional; outline: as §2
# [9] = test system: Candida albicans; test: Synergistic antifungal activity against Candida albicans ATCC 90028 at 20 ug/ml after 48 hrs in presence of 5 ug/ml fluconazol by checkerboard assay relative to control; format: functional; outline: as §2
# [10] = test system: Candida albicans; test: Synergistic antifungal activity against Candida albicans ATCC 90028 at 10 ug/ml after 48 hrs in presence of 10 ug/ml fluconazol by checkerboard assay relative to control; format: functional; conditions: ATCC 90028, 48 h, read-out: GI
# Outline: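 Checkerboard per M27-A3 against ATCC 90028: fluconazole at 80–1.25 µg/mL horizontally and partner compound at 80–1.25 µg/mL vertically, 100 µL yeast inoculum per well, 35°C for 48 h. After 48 h, metabolic activity was measured by XTT reduction at 475 nm (660 nm reference) relative to untreated growth control. FIC index is the sum of the FICs; <1 was defined as synergism and >1 as antagonism.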
# [11] = test system: Candida albicans; test: Synergistic antifungal activity against Candida albicans ATCC 90028 at 5 ug/ml after 48 hrs in presence of 40 ug/ml fluconazol by checkerboard assay relative to control; format: functional; outline: as §2
# [12] = test system: Candida albicans; test: Synergistic antifungal activity against Candida albicans ATCC 90028 at 5 ug/ml after 48 hrs in presence of 1.25 ug/ml fluconazol by checkerboard assay relative to control; format: functional; outline: as §2
# [13] = test system: Candida albicans; test: Synergistic antifungal activity against Candida albicans ATCC 90028 at 2.5 ug/ml after 48 hrs in presence of 10 ug/ml fluconazol by checkerboard assay relative to control; format: functional
# Outline: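 Checkerboard microdilution (M27-A3) on C. albicans ATCC 90028 in RPMI 1640: fluconazole (80-1.25 µg/mL) crossed with tetrazole (80-1.25 µg/mL final), incubated at 35°C for 48 h. Growth by OD405 at 18 and 48 h, endpoint taken as 100% inhibition. FIC index = sum of the two agents' FICs; <1 synergism, >1 antagonism.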
# [14] = test system: Candida albicans; test: Antifungal activity against Candida albicans ATCC 90028 assessed as inhibition of metabolic activity at 10 ug/ml after 48 hrs in presence of 20 ug/ml fluconazol by XTT assay relative to control; format: functional; conditions: values are per cent of control
# Outline: (§3)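 Checkerboard against strain ATCC 90028, inoculum per M27-A3: fluconazole 80-1.25 µg/mL on one axis, tetrazole 80-1.25 µg/mL on the other. Plates at 35°C for 48 h, then XTT metabolic reduction read at 475 nm (660 nm reference). Activity is the drop in mean absorbance against untreated growth control. FICs and their summed FIC index are taken at 50% reduction in metabolic activity.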
# [15] = test system: Candida albicans; test: Antifungal activity against Candida albicans ATCC 90028 assessed as inhibition of metabolic activity at 10 ug/ml after 48 hrs in presence of 10 ug/ml fluconazol by XTT assay relative to control; format: functional; conditions: ATCC 90028, 48 h, values are per cent of control; outline: as §3
# [16] = test system: Candida albicans; test: Antifungal activity against Candida albicans ATCC 90028 assessed as inhibition of metabolic activity at 5 ug/ml after 48 hrs in presence of 20 ug/ml fluconazol by XTT assay relative to control; format: functional; conditions: values are per cent of control; outline: as §3
# [17] = test system: Candida albicans; test: Antifungal activity against Candida albicans ATCC 90028 assessed as inhibition of metabolic activity at 5 ug/ml after 48 hrs in presence of 5 ug/ml fluconazol by XTT assay relative to control; format: functional; conditions: ATCC 90028, 48 h, values are per cent of control; outline: as §3
# [18] = test system: Candida albicans; test: Antifungal activity against Candida albicans ATCC 90028 assessed as FIC at 80 ug/ml in presence of fluconazol after 48 hrs by checkerboard-based XTT assay; format: functional; outline: as §3
# [19] = test system: Candida albicans; test: Antifungal activity against Candida albicans ATCC 90028 assessed as metabolic activity at 80 ug/ml after 48 hrs in presence of 5 ug/ml fluconazol by XTT assay relative to control
# [20] = test system: Candida albicans; test: Antifungal activity against Candida albicans ATCC 90028 assessed as metabolic activity at 20 ug/ml after 48 hrs in presence of 5 ug/ml fluconazol by XTT assay relative to control
# [21] = test system: Candida albicans; test: Antifungal activity against Candida albicans ATCC 90028 assessed as metabolic activity at 40 ug/ml after 48 hrs in presence of 20 ug/ml fluconazol by XTT assay relative to control
# [22] = test system: Candida albicans; test: Antifungal activity against Candida albicans ATCC 90028 assessed as metabolic activity at 20 ug/ml after 48 hrs in presence of 40 ug/ml fluconazol by XTT assay relative to control
Structure (SMILES),Activity [1],Activity [2],Activity [3],Activity [4],Activity [5],Activity [6],inhibition of growth at 40 µg/mL [7],growth inhibition (GI) [8],growth inhibition (GI) [9],inhibition of growth at 10 µg/mL [10],growth inhibition (GI) [11],growth inhibition (GI) [12],growth inhibition (GI) [13],residual activity [14],residual activity at 10 µg/mL [15],residual activity [16],residual activity at 5 µg/mL [17],FIC [18],Metabolic activity [19],Metabolic activity [20],other results
Cc1ccc(-c2nnn(CCCN3CCOCC3)n2)cc1,99.75%,95.72%,98.25%,98.96%,99.87%,99.56%,99.5%,98.99%,98.27%,99%,99.15%,98.77%,99.09%,93.01%,99%,93.31%,100%,>1.25,100%,100%,Metabolic activity [21]: 54.14%; Metabolic activity [22]: 93.5%
ClCCCn1nnnc1-c1ccccc1Cl,99.62%,97.4%,99.96%,99.43%,99.51%,99.38%,99.4%,99.34%,99.02%,99.7%,99.25%,99.79%,99.75%,87.4%,75.4%,73.79%,100%,>5,100%,99.55%,Metabolic activity [21]: 74.1%; Metabolic activity [22]: 82.92%
CCOC(=O)CCn1nnc(-c2ccccc2)n1,99.96%,99.35%,98.4%,99.18%,99.34%,99.12%,99.5%,99.29%,98.72%,99.4%,99.51%,99.71%,99.49%,70.81%,76.2%,67.66%,100%,>5,100%,100%,Metabolic activity [21]: 54.82%; Metabolic activity [22]: 99.65%
